How the values were obtained:
PEDV SM98 strain [1] = assay: Simultaneous-treatment antiviral assay; type: cell-based, porcine epidemic diarrhea virus; conditions: for IC50: Porcine epidemic diarrhea virus, Vero, read-out: Simultaneous-treatment IC50; for selectivity ratio at 72 h: African green monkey, Vero cells infected with PEDV SM98 strain
Method in brief: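 Test compound at various concentrations was premixed with PEDV SM98 (MOI 0.01) for 1 h at 4 °C. The mixture was put on near-confluent Vero monolayers (1 × 10^5 cells/well) for 1 h with occasional rocking, then replaced with fresh medium; triplicate wells. After 72 h, MTT was read (4 h, 37 °C; A540 minus 655 nm). IC50 came from regression analysis, and SI = CC50/IC50.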

PEDV SM98 strain [2] = assay: Post-treatment antiviral assay; type: cell-based, porcine epidemic diarrhea virus; conditions: for IC50: Porcine epidemic diarrhea virus, Vero, read-out: Post-treatment IC50
Method in brief: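 Near-confluent Vero monolayers (1 × 10^5 cells/well) were infected with PEDV SM98 at MOI 0.01 for 1 h with occasional rocking. Inoculum was replaced by EMEM containing test compound (1–200 μM), in triplicate. After 72 h, viability was read by MTT (4 h, 37 °C; A540 minus 655 nm). IC50 came from regression analysis, and SI = CC50/IC50.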

[3] = Cytotoxicity in Vero cells; type: cell-based; conditions: African green monkey
Method in brief: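 Vero cells were seeded at 1 × 10^5 cells/well and grown for 48 h. They were then exposed for 72 h to twofold serial dilutions of test compound (5–600 μg/mL or μM). MTT was added for 4 h at 37 °C, and formazan was dissolved in 0.04 M HCl–isopropanol. Absorbance was read at 540 nm minus 655 nm background. CC50 came from regression analysis; experiments were run three times.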

PEDV (SM98 strain) [4] = assay: Hemagglutination inhibition; type: cell-based, porcine epidemic diarrhea virus; conditions: 4 HAU PEDV, rabbit RBCs, 1 h room temperature
Method in brief: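 PEDV at 4 HAU was mixed with an equal volume of twofold serial dilutions of test compound in PBS (pH 7.4), with PBS alone as negative control, for 1 h at 4 °C. The mixture was combined with an equal volume of 1% rabbit RBC suspension and incubated 1 h at room temperature. Experiments were run three times.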

PEDV (SM98 strain) [5] = assay: Confocal immunofluorescence imaging of PEDV-infected Vero cells; type: cell-based, porcine epidemic diarrhea virus; conditions: 30 μM, 24 h
PEDV [6] = assay: Quantitative real-time RT-PCR of intracellular viral RNA; type: cell-based, porcine epidemic diarrhea virus
PEDV [7] = assay: Western blot of viral spike; type: cell-based, porcine epidemic diarrhea virus
Method in brief: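 Vero cells at about 90% confluence were infected with PEDV at MOI 0.01 for 1 h, then cultured with 30 μM test compound or 0.5% DMSO. Cells were harvested at 6, 12, 18 and 24 h and lysed, and proteins were separated on Bis–Tris gels and blotted to nitrocellulose. Blots were probed with anti-S antibody (12 h, 4 °C) and HRP secondary, then developed by chemiluminescence; GAPDH served as loading control.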

Row | Compound | IC50 (PEDV SM98 strain [1]) | Simultaneous-treatment IC50 (PEDV SM98 strain [1]; mixed with virus 0.01 MOI 1 h at 4 °C, Vero cells, 72 h) | IC50 (PEDV SM98 strain [2]) | CC50 at 72 h [3] | Minimum concentration that completely inhibited viral hemagglutination (PEDV (SM98 strain) [4]; listed as dieckol (5)) | selectivity ratio at 72 h (PEDV SM98 strain [1]) | Number of fluorescence-positive, PEDV-infected cells (PEDV (SM98 strain) [5]) | Viral RNA levels, early stage (PEDV [6]; 30 μM, 6 and 12 h after infection) | Viral RNA levels, late stage (PEDV [6]; 30 μM, 18 and 24 h after infection, vs untreated/infected cells (0.5% DMSO)) | Viral RNA levels relative to vehicle-treated cells (PEDV [6]; 50 μM, 24 h after infection, ORF3 gene normalized to GAPDH) | Effect on viral RNA levels (PEDV [6]; 5–50 μM, 24 h after infection) | selectivity ratio at 72 h (PEDV SM98 strain [2]; African green monkey, Vero cells infected with PEDV SM98 strain) | Synthesis of viral proteins, late stage (PEDV [7]; 30 μM, 18 and 24 h) | Synthesis of viral proteins (S protein) (PEDV [7]; 5–50 μM, 24 h post-infection) | Minimum concentration that completely inhibited viral hemagglutination (PEDV (SM98 strain) [4]; listed as eckol (2))
1 | Oc1cc(O)cc(O)c1 [Compound 1, phloroglucinol] | > 200 µM | did not show significant inhibitory effects | > 200 µM | 374 ± 4 µM | – | – | – | – | – | – | – | – | – | – | –
2 | Oc1cc(O)cc(Oc2c(O)cc(O)c3c2Oc2c(O)cc(Oc4c(O)cc(Oc5c(O)cc(O)c6c5Oc5c(O)cc(O)cc5O6)cc4O)cc2O3)c1 [Compound 5, dieckol] | 16.6 ± 3 µM | – | 14.6 ± 1.3 µM | 490.6 ± 1.6 µM | 3.8 to 5.4 µM | 29.5 | reduced the number of fluorescence-positive, PEDV-infected cells | largely unchanged | markedly decreased | 30–40% | significantly reduced viral RNA levels in dose-dependent manner | 33.6 | strongly inhibited | inhibited the synthesis of viral proteins | –
3 | Oc1cc(O)cc(Oc2c(O)cc(O)c3c2Oc2c(O)cc(O)cc2O3)c1 [Compound 2, eckol] | 22.5 ± 2.2 µM | – | > 200 µM | 388.3 ± 2.6 µM | – | 17.2 | – | – | – | – | – | – | – | – | 3.8 to 5.4 µM
